Values joined by “and” are separate entries in the source; they are usually repeats but may differ in a detail not shown here. Equal values may be shown once. Records with an inconclusive call do not appear. Active and inactive are the calls of the source.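 How the source made its calls: active means every repeat test active, with falling cell-viability signal and fitted midpoint potency at most ten times the top dose; inconclusive means tests disagree, flat partial drop, or a poor curve fit; inactive means every test flat, too weak, or rising.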

Tested on in the first assay: not listed separately
In words: growth inhibition of HMLE_shECad stem-like cells, dose response, cell-based, luminescence, dry powder, set 2 (AID 493226). As to conditions: HMLE_shECad viability, CellTiter-Glo luminescence, 72 h; at 30 µM (top of the series). In a few lines: (§1)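 System: HMLE_shECad model of stem-like breast cancer cells | Amount: 2000 cells/well | Buffer or medium: Serum-free CSC medium | Dosing: 100 nL compound per well by pin transfer | Schedule: Cell attachment ≥4 h, then compound exposure ~70-74 h, 37 °C, 5% CO2 | Signal: CellTiter-Glo luminescence, reagent diluted 1:3 in PBS, 12 min incubation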
On the technique in general: In ATP-based viability assays light output follows the ATP content of the culture.
Turning to `O=C(COc1ccc(Cl)cc1Cl)N/N=C/c1ccco1`, the activity change, negative = inhibition was -7.8% (inactive). The same measure, in the same setting: the same measure for `CCN(CC)C(=O)/C=C/c1ccc(C(C)C)cc1`: -2.71% (inactive); for `O=C(C#Cc1ccccc1)NC1=NCCS1`: 3.65% (inactive).

Consider `CCNC(=O)/C=C/c1ccc(C(C)C)cc1`, for which the activity change, negative = inhibition was 0.062% (inactive). With `Cc1c(C(=O)NC2=NCCS2)oc2ccccc12`, the activity change, negative = inhibition was -22.6% (inactive). On the same count and under the same terms, the same measure for `O=C(NC1=NCCS1)c1cc2ccccc2[nH]1`: -16.7% (inactive); for `CC(=O)Oc1ccc(/C=C/C(=O)NC2=NCCS2)cc1`: -16.2% (inactive). For `O=C(COc1ccc(Cl)cc1Cl)N/N=C/c1cccs1`, the activity change, negative = inhibition was -4.9% (inactive).

On to `O=C(NC1CCCC1)c1ccc(COc2ccccc2)o1`, for which the activity change, negative = inhibition was -15.7% (inactive). On the same count and under the same terms, as for `O=C(N/N=C/c1ccc[nH]1)C1Cc2ccccc2O1` (stereo not given), the figure is 12.7% (inactive); as for `O=C(COc1ccc(Cl)cc1Cl)N/N=C/c1cnc[nH]1`, 3.31% (inactive); as for `C/C(=N\NC(=O)COc1ccc(Cl)cc1Cl)c1ccc[nH]1`, -10.8% (inactive). Same read-out and setting: as for `Cc1ccccc1/C=C/C(=O)NC1=NCCS1`, the figure is -11.7% (inactive). On the same count and under the same terms, as for `O=C(/C=C/c1cc(Cl)ccc1Cl)NC1=NCCS1`, the figure is -13.1% (inactive); as for `O=Cc1ccc[nH]1`, -5.79% (inactive). `Cc1ccccc1NCC(=O)N/N=C/c1ccc[nH]1`: the activity change, negative = inhibition was -14.1% (inactive). The same measure, in the same setting: as for `O=C(COc1ccccc1F)N/N=C/c1ccc[nH]1`, the figure is 3.8% (inactive). On the same count and under the same terms, as for `O=C(O)c1ccc(COc2ccccc2)o1`, the figure is -1.91% (inactive); as for `COc1ccc(OC)c(/C=C/C(=O)NC2=NCCS2)c1`, 4.36% (inactive).

`O=C(CCc1ccccc1)NC1=NCCS1`: the activity change, negative = inhibition is -2.41% (inactive). On the same count and under the same terms, as for `COc1cc(/C=C/C(=O)NC2=NCCS2)cc(OC)c1OC`, the figure is 0.693% (inactive); as for `O=C(/C=C/c1ccc(Cl)c(Cl)c1)NC1=NCCS1`, 8.35% (inactive). For the compound `NNC(=O)COc1ccc(Cl)cc1Cl`, the activity change, negative = inhibition is -13% (inactive). Same read-out and setting: as for `CC(C)c1ccc(/C=C/C(=O)O)cc1`, the figure is 4.33% (inactive).

The subject of a further assay is HMLE_shECad viability, CellTiter-Glo luminescence, 72 h. The assay is described as above.
Conditions: not given
Summed up:
as §1
One may read the AC50 as the concentration giving half of the maximal activity seen. On to `O=C(COc1cc(Cl)ccc1Cl)N/N=C/c1ccc[nH]1`, for which the concentration at half-maximal activity (AC50) is 3.39 µM. The same measure, in the same setting: as for `COc1ccc(/C=C/C(=O)NC2=NCCS2)c(OC)c1`, the figure is 9.45 µM. In the case of `Cc1cc(C)c(/C=N/NC(=O)COc2ccc(Cl)cc2Cl)[nH]1`, the half-maximal activity concentration (AC50) was 12.6 µM.

In the case of `Cc1ccc(/C=N/NC(=O)COc2ccc(Cl)cc2Cl)[nH]1`, the AC50 was 14.3 µM. Still for that read-out and setting: as for `O=C(COc1ccc(Cl)cc1)N/N=C/c1ccc[nH]1`, the figure is 22.5 µM; as for `O=C(N/N=C/c1ccc[nH]1)c1cc2ccccc2o1`, 6.33 µM; as for `O=C(COc1ccc(F)cc1Cl)N/N=C/c1ccc[nH]1`, 8.88 µM. On the same count and under the same terms, as for `CN(C)c1ccc(/C=C/C(=O)NC2=NCCS2)cc1`, the figure is 27.3 µM; as for `Cc1csc(NC(=O)c2ccc(COc3ccccc3)o2)n1`, 1.18 µM. The same measure, in the same setting: as for `CC(C)(C)c1ccc2c(c1)OC(C(=O)N/N=C/c1ccc[nH]1)CO2` (stereo not given), the figure is 2.52 µM and 2.79 µM; as for `Cc1csc(NC(=O)/C=C/c2ccc(C(C)C)cc2)n1`, 3.29 µM; as for `CC(C)c1ccc(/C=C/C(=O)NC2=NCCS2)cc1`, 0.839 µM. Consider `CC(C)c1ccc(/C=C/C(=O)Nc2ccccc2)cc1`, for which the concentration at half-maximal activity (AC50) was 3.44 µM.

Regarding `Cc1cc(Cl)ccc1OCC(=O)N/N=C/c1ccc[nH]1`, the concentration at half-maximal activity (AC50) is 2.89 µM. On the same count and under the same terms, as for `O=C(COc1c(Cl)cc(Cl)cc1Cl)N/N=C/c1ccc[nH]1`, the figure is 1.16 µM; as for `O=C(COc1ccc(Cl)cc1Cl)N/N=C/c1ccc[nH]1`, 2.38 µM and 3.33 µM.

(Values after PubChem BioAssay AID493226 (Broad Institute, 2011).)
